Measured values: ChEMBL document CHEMBL1157892, “Cucurbitacin E as a new inhibitor of cofilin phosphorylation in human leukemia U937 cells” (Bioorg Med Chem Lett, 2010)
Active and inactive are the calls of the source. No cut-off for these calls is given here.

How the values were obtained:
[1] = target: Signal transducer and activator of transcription 3 (Homo sapiens) (UniProt P40763); assay: Inhibition of STAT3 phosphorylation in human U937 cells at 100 uM after 24 hrs by Western blotting; assay type: cell-based; settings: U-937
Chain of Signal transducer and activator of transcription 3 (Homo sapiens) (P40763 whole entry): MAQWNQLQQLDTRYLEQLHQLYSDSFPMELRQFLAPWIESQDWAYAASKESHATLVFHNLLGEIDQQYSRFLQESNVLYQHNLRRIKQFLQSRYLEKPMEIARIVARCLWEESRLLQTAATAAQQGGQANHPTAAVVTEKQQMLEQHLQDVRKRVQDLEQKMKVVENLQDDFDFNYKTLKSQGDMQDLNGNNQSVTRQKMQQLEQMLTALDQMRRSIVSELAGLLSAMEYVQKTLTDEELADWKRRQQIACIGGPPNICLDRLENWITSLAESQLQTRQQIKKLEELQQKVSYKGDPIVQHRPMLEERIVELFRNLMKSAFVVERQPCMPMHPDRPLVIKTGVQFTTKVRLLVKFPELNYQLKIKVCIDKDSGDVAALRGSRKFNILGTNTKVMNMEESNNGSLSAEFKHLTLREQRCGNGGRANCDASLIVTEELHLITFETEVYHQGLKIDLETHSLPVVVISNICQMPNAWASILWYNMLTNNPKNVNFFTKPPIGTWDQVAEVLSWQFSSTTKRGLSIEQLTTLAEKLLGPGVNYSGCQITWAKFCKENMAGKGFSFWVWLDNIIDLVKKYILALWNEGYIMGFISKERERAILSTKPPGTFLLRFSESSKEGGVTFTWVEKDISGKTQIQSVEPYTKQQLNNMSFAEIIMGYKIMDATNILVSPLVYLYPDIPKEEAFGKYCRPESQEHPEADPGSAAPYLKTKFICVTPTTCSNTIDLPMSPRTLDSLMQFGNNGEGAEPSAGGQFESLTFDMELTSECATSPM
Method in brief: (§1)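 U937 cells at 5.0 × 10⁴ cells/mL treated 24 h and lysed with phosphatase and protease inhibitors. 60 µg protein per lane run on 10% SDS–PAGE. Western blots probed with rabbit anti-phospho-STAT3 and anti-STAT3 (1:1000), then HRP anti-rabbit (1:5000), with ECL detection.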

[2] = target: Signal transducer and activator of transcription 3 (Homo sapiens) (UniProt P40763); assay: Inhibition of STAT3 phosphorylation in human U937 cells at 10 uM after 24 hrs by Western blotting; assay type: cell-based; settings: U-937; method in brief: as §1
HL-60 = assay: Cytotoxicity against human HL60 cells after 72 hrs by WST-8 assay; assay type: functional, cell-based; settings: HL-60, 72 h
Method in brief: (§2)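 Cells seeded at 5.0 × 10³ cells/100 µL/well in RPMI-1640 and exposed to compounds for 68 h. WST-8 was then added for a further 4 h. Formazan absorbance read at 450 nm (reference 655 nm). Percent inhibition calculated and IC50 read graphically from the curve.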

U-937 [3] = assay: Cell cycle arrest in human U937 cells assessed as reduction of cell population at G0/G1 phase at 100 nM after 24 hrs using propidium iodide staining by flow cytometry relative to control; assay type: functional; set-up: scale not given: the % may be the effect or the level left
Method in brief: (§3)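 U937 cells at 5.0 × 10⁴ cells/mL treated 24 h, pelleted, fixed in ice-cold ethanol overnight at −20 °C, treated with DNase-free RNase (0.25 mg/mL) at 37 °C for 30 min, then stained with propidium iodide. DNA content read by flow cytometry, 20,000 cells per sample. G0/G1, S and G2/M fractions compared with untreated control.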

HT-1080 [4] = assay: Decrease of F to G actin ratio in human HT1080 cells at 100 nM after 24 hrs; assay type: functional, cell-based
Method in brief: (§4)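 HT1080 cells seeded at 1.0 × 10⁴ cells/100 µL/well and treated 24 h at 37 °C. Cells fixed in 4% formaldehyde, permeabilized with cold methanol and blocked. F-actin stained with Alexa 350 phalloidin and G-actin with Alexa 488 DNase I, each 15 min at rt in the dark. Fluorescence read at ex 355/em 405 and ex 480/em 520 nm. Results are mean of n = 4; Dunnett's test against control.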

Cofilin-1 (Homo sapiens) = Cofilin-1 (Homo sapiens) (UniProt P23528); assay: Inhibition of cofilin phosphorylation in human U937 cells after 24 hrs by Western blotting; assay type: cell-based; settings: U-937
Chain of Cofilin-1 (Homo sapiens) (P23528 whole entry): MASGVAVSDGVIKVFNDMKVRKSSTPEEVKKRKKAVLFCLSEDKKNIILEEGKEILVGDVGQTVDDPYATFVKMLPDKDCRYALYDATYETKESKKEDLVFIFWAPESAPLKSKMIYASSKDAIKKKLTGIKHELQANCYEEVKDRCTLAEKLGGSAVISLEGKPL
Method in brief: (§5)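 U937 cells at 5.0 × 10⁴ cells/mL treated 24 h, then lysed with phosphatase and protease inhibitors. Equal protein loaded on SDS–PAGE. Blots probed 1 h with rabbit antibodies (1:1000) to phospho-cofilin, phospho-LIMK1/2, cofilin and β-actin in T-TBS. Detection with HRP anti-rabbit (1:5000) and ECL.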

U-937 [5] = assay: Cell cycle arrest in human U937 cells assessed as reduction of cell population at S phase at 100 nM after 24 hrs using propidium iodide staining by flow cytometry relative to control; assay type: functional; set-up: scale not given: the % may be the effect or the level left; method in brief: as §3
U-937 [6] = assay: Cytotoxicity against human U937 cells after 72 hrs by WST-8 assay; assay type: functional, cell-based; settings: U-937, 72 h; method in brief: as §2
[7] = target: T1, LIM domain kinase 1/2 (Homo sapiens) (UniProt P53671+P53667); assay: Inhibition of LIMK1/2 phosphorylation in human U937 cells at 0.1 to 100 nM after 24 hrs by Western blotting; assay type: cell-based; settings: U-937; method in brief: as §5
T1 sequence (P53667 whole entry, looked up, the tested form may be a part): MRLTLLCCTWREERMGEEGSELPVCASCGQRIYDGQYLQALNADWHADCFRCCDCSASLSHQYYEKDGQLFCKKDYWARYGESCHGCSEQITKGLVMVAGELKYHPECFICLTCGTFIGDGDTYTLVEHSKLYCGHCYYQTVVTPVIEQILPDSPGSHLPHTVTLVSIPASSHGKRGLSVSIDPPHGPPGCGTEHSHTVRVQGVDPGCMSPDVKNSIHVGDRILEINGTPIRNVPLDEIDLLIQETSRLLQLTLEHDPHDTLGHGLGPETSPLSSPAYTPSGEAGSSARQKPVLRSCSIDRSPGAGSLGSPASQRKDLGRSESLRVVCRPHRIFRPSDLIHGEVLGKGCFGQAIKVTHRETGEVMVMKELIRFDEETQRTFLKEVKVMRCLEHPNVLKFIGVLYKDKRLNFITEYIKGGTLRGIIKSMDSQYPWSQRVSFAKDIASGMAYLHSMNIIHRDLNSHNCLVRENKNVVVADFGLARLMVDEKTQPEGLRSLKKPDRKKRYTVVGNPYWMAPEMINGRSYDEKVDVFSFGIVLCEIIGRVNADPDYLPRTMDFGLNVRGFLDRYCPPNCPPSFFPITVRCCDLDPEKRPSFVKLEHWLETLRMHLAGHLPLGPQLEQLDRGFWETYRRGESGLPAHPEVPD
T1 sequence (P53671 whole entry, looked up, the tested form may be a part): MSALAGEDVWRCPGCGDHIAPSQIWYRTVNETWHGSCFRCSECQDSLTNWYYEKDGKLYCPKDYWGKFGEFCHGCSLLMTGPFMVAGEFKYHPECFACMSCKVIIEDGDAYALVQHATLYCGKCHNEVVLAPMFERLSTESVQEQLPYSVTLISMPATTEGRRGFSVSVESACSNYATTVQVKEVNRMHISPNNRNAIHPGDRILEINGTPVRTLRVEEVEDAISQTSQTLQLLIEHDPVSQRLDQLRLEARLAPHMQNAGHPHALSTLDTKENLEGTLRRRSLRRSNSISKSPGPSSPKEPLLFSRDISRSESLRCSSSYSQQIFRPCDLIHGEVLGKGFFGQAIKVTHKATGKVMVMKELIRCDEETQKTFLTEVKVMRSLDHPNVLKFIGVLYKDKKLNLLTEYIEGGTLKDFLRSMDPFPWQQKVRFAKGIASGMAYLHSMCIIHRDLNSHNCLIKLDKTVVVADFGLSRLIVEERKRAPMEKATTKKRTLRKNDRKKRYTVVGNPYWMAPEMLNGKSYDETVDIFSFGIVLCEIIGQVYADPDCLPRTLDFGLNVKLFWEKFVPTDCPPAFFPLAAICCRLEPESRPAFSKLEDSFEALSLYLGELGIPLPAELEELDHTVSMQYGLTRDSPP

U-937 [8] = assay: Cell cycle arrest in human U937 cells assessed as increase of cell population at G2/M phase at 100 nM after 24 hrs using propidium iodide staining by flow cytometry relative to control; assay type: functional; method in brief: as §3
HT-1080 [9] = assay: Cytotoxicity against human HT1080 cells after 72 hrs by WST-8 assay; assay type: functional, cell-based; settings: HT-1080, 72 h; method in brief: as §2
HT-1080 [10] = assay: Decrease of F to G actin ratio in human HT1080 cells at 1000 nM after 24 hrs; assay type: functional, cell-based; method in brief: as §4
[11] = target: T1, LIM domain kinase 1/2 (Homo sapiens); assay: Inhibition of LIMK1/2 phosphorylation in human U937 cells at 0.1 to 1000 nM after 24 hrs by Western blotting; assay type: cell-based; settings: U-937; method in brief: as §5

CC(=O)OC(C)(C)/C=C/C(=O)[C@](C)(O)[C@H]1[C@H](O)C[C@@]2(C)[C@@H]3CC=C4[C@H](C[C@H](O)C(=O)C4(C)C)[C@]3(C)C(=O)C[C@]12C
Activity [1]: Active | Activity [2]: inactive

CC(=O)OC(C)(C)/C=C/C(=O)[C@](C)(O)[C@H]1[C@H](O)C[C@@]2(C)[C@@H]3CC=C4[C@@H](C=C(O)C(=O)C4(C)C)[C@]3(C)C(=O)C[C@]12C [CUCURBITACIN E]
Activity [2]: inactive | IC50 (HL-60): 18 nM | Activity (U-937 [3]): 37.7% | Activity (HT-1080 [4]): Active | Activity (Cofilin-1 (Homo sapiens)): Dose-dependent effect | Activity (U-937 [5]): 28.1% | IC50 (U-937 [6]): 16 nM | Activity [7]: inactive | Activity (U-937 [8]): 34.2% | IC50 (HT-1080 [9]): 40 nM

CC(C)(O)/C=C/C(=O)[C@](C)(O)[C@H]1[C@H](O)C[C@@]2(C)[C@@H]3CC=C4[C@@H](C=C(O)C(=O)C4(C)C)[C@]3(C)C(=O)C[C@]12C [CUCURBITACIN I]
Activity (HT-1080 [10]): Active | Activity (Cofilin-1 (Homo sapiens)): Dose-dependent effect | Activity [7]: inactive | Activity [11]: inactive
